This is an account of results in ChEMBL document CHEMBL1123892, “Renin inhibitors based on novel dipeptide analogues. Incorporation of the dehydrohydroxyethylene isostere at the scissile bond” (J Med Chem, 1987).

pIC50: −log10 of the molar value.

The target of the first test is T1, Renin (Homo sapiens) (UniProt P00797).
T1 sequence (whole entry): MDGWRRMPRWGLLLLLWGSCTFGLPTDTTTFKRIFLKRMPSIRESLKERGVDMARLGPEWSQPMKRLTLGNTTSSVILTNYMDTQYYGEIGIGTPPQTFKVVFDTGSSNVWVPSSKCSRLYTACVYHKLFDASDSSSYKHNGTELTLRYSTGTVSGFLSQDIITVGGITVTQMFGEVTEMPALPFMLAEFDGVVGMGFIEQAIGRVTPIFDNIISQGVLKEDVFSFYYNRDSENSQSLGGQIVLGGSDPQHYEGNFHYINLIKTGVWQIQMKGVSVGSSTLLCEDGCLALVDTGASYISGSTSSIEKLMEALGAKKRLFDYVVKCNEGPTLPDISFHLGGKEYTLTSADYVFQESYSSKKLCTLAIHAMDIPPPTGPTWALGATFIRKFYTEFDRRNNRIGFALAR
Briefly: Compound was evaluated for percent inhibition of renin at a concentration of 1E-8M at 5 min pre-incubation time. The essentials: (§1)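 Purified human renal renin with pure human angiotensinogen (0.21 μM final) in 0.135 M maleate buffer pH 6.0, 3 mM EDTA, 1.4 mM PMSF, 0.44% BSA, 1% DMSO. Inhibitor at one fixed concentration, preincubated with renin 5 or 60 min at 37 °C before substrate addition. Reaction then ran 10.0 min, stopped by freezing. Angiotensin I measured by radioimmunoassay; percent inhibition reported.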
For orientation: inhibition means the relative decrease from the control value, in per cent. The low end stands for little suppression, the high end for strong suppression. Compound `C=C(C[C@H](O)[C@H](CC1CCCCC1)NC(=O)[C@H](C)NC(=O)[C@H](Cc1ccccc1)NC(=O)OC(C)(C)C)C(=O)NCCC(C)C` yielded an inhibition of 38%.

The target in the next test is T1, Renin (Homo sapiens). Briefly: Compound was evaluated for percent inhibition of renin at a concentration of 1E-8M at 60 min pre-incubation time. The method in brief:
as §1
Regarding `C=C(C[C@H](O)[C@H](CC1CCCCC1)NC(=O)[C@H](C)NC(=O)[C@H](Cc1ccccc1)NC(=O)OC(C)(C)C)C(=O)NCCC(C)C`, the inhibition was 31%.

A further test has as its target T2, Renin (Homo sapiens, UniProt P00797).
T2 sequence (P00797 whole entry): T1 sequence (whole entry)
Briefly: Inhibition of human renin. The method in brief:
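Purified human renal renin, 0.24 mGu, with pure human angiotensinogen (0.21 μM) at 37 °C in 0.135 M maleate pH 6.0 containing 3 mM EDTA, 1.4 mM PMSF, 0.44% BSA and 1% DMSO (final). At least three inhibitor concentrations bracketing the IC50 preincubated with enzyme 5 min, then 10.0 min reaction stopped by freezing. Angiotensin I read by RIA; IC50 by regression of percent inhibition.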
What is called pIC50 is −log10 of the IC50, conventionally taken in molar units. A higher pIC50 goes with a low IC50. `CC(C)CNC(=O)[C@](O)(CN=[N+]=[N-])C[C@H](O)[C@H](CC1CCCCC1)NC(=O)[C@H](Cc1cnc[nH]1)NC(=O)[C@H](Cc1ccccc1)NC(=O)OC(C)(C)C` had a pIC50 of 9.00.

With `C=C(C[C@H](O)[C@H](CC1CCCCC1)NC(=O)[C@H](C)NC(=O)[C@H](Cc1ccccc1)NC(=O)OC(C)(C)C)C(=O)NCCc1ccccc1`, the pIC50 was 6.82.

`CC(C)CNC(=O)[C@](O)(CCl)C[C@H](O)[C@H](CC1CCCCC1)NC(=O)[C@H](Cc1cnc[nH]1)NC(=O)[C@H](Cc1ccccc1)NC(=O)OC(C)(C)C` had a pIC50 of 9.10.

For the compound `C=C(C[C@H](O)[C@H](CC(C)C)NC(=O)[C@H](C)NC(=O)[C@H](Cc1ccccc1)NC(=O)OC(C)(C)C)C(=O)N[C@H](O)CC(C)C`, the pIC50 is 5.22.

The compound `CC(C)CNC(=O)[C@@](O)(CN=[N+]=[N-])C[C@H](O)[C@H](CC1CCCCC1)NC(=O)[C@H](Cc1cnc[nH]1)NC(=O)[C@H](Cc1ccccc1)NC(=O)OC(C)(C)C` showed a pIC50 of 7.70.

`C=C(C[C@H](O)[C@H](CC1CCCCC1)NC(=O)[C@H](CC(C)C)NC(=O)[C@H](Cc1ccccc1)NC(=O)OC(C)(C)C)C(=O)NCCC(C)C` had a pIC50 of 8.40.

With `C=C(C[C@H](O)[C@H](CC1CCCCC1)NC(=O)[C@H](Cc1c[nH]cn1)NC(=O)[C@H](Cc1ccccc1)NC(=O)OCC)C(=O)NCCC(C)C`, the pIC50 was 8.52.

With `CC(C)CNC(=O)[C@@](O)(CN)C[C@H](O)[C@H](CC1CCCCC1)NC(=O)[C@H](Cc1cnc[nH]1)NC(=O)[C@H](Cc1ccccc1)NC(=O)OC(C)(C)C`, the pIC50 is 7.46.

Turning to `CC(C)CCNC(=O)C1(C[C@H](O)[C@H](CC2CCCCC2)NC(=O)[C@H](C)NC(=O)[C@H](Cc2ccccc2)NC(=O)OC(C)(C)C)CO1` (stereo partly drawn), the pIC50 is 7.60.

Compound `CC(C)CCNC(=O)[C@@](C)(O)C[C@H](O)[C@H](CC1CCCCC1)NC(=O)[C@H](Cc1c[nH]cn1)NC(=O)[C@H](Cc1ccccc1)NC(=O)OC(C)(C)C` had a pIC50 of 8.26.

`CC(C)CCNC(=O)[C@](C)(O)C[C@H](O)[C@H](CC1CCCCC1)NC(=O)[C@H](Cc1c[nH]cn1)NC(=O)[C@H](Cc1ccccc1)NC(=O)OC(C)(C)C` had a pIC50 of 7.30.

As to `C=C(C[C@H](O)[C@H](CC1CCCCC1)NC(=O)[C@H](C)NC(=O)[C@H](Cc1ccccc1)NC(=O)OC(C)(C)C)C(=O)NCCN(C)C`, the pIC50 was 6.40.

Regarding `C=C(C[C@H](O)[C@H](CC1CCCCC1)NC(=O)[C@H](C)NC(=O)[C@H](Cc1ccccc1)NC(=O)OC(C)(C)C)C(=O)NCC(C)C`, the pIC50 was 8.00.

`C=C(C[C@H](O)[C@H](CC1CCCCC1)NC(=O)[C@H](Cc1c[nH]cn1)NC(=O)[C@H](Cc1ccccc1)NC(=O)CC(C)(C)C)C(=O)NC` gave a pIC50 of 8.70.

Turning to `CC(C)CNC(=O)[C@](O)(CC(C)C)C[C@H](O)[C@H](CC1CCCCC1)NC(=O)[C@H](Cc1c[nH]cn1)NC(=O)[C@H](Cc1ccccc1)NC(=O)OC(C)(C)C`, the pIC50 was 7.52.

Take `C=C(C[C@H](O)[C@H](CC1CCCCC1)NC(=O)[C@H](Cc1c[nH]cn1)NC(=O)[C@H](Cc1ccccc1)NC(=O)OC(C)(C)C)C(=O)NCCC(C)C`: the pIC50 is 8.82.

Compound `CC(C)CNC(=O)[C@@](O)(CCl)C[C@H](O)[C@H](CC1CCCCC1)NC(=O)[C@H](Cc1c[nH]cn1)NC(=O)[C@H](Cc1ccccc1)NC(=O)OC(C)(C)C` showed a pIC50 of 7.70.

The compound `C=C(C[C@H](O)[C@H](CC1CCCCC1)NC(=O)[C@H](Cc1c[nH]cn1)NC(=O)[C@H](Cc1ccccc1)NC(=O)OC(C)(C)C)C(=O)NCC(C)(C)CN(C)C` had a pIC50 of 8.30.

`C=C(C[C@H](O)[C@H](CC1CCCCC1)NC(=O)[C@H](Cc1c[nH]cn1)NC(=O)[C@H](Cc1ccccc1)NC(=O)OC(C)(C)C)C(=O)NCC(C)C` had a pIC50 of 8.70.

`C=C(C[C@H](O)[C@H](CC1CCCCC1)NC(=O)[C@H](C)NC(=O)[C@H](Cc1ccccc1)NC(=O)OC(C)(C)C)C(=O)NC` gave a pIC50 of 7.30.

`C=C(C[C@H](O)[C@H](CC1CCCCC1)NC(=O)[C@H](C)NC(=O)[C@H](Cc1ccccc1)NC(=O)OC(C)(C)C)C(=O)NCC1CCCCC1` showed a pIC50 of 7.30.

`C=C(C[C@H](O)[C@H](CC(C)C)NC(=O)[C@H](C)NC(=O)[C@H](Cc1ccccc1)NC(=O)OC(C)(C)C)C(=O)NCC(C)C`: the pIC50 is 6.40.

On to `C=C(C[C@H](O)[C@H](CC1CCCCC1)NC(=O)[C@H](Cc1c[nH]cn1)NC(=O)[C@H](Cc1ccccc1)NC(C)=O)C(=O)NCCC(C)C`, for which the pIC50 was 8.40.

For `CC(C)CNC(=O)[C@](O)(CN)C[C@H](O)[C@H](CC1CCCCC1)NC(=O)[C@H](Cc1c[nH]cn1)NC(=O)[C@H](Cc1ccccc1)NC(=O)OC(C)(C)C`, the pIC50 was 7.82.

As to `C=C(C[C@H](O)[C@H](CC1CCCCC1)NC(=O)[C@H](C)NC(=O)[C@H](Cc1ccccc1)NC(=O)OC(C)(C)C)C(=O)NCC(C)(C)CN(C)C`, the pIC50 was 7.60.

Take `CNC(=O)C1(C[C@H](O)[C@H](CC2CCCCC2)NC(=O)[C@H](C)NC(=O)[C@H](Cc2ccccc2)NC(=O)OC(C)(C)C)CO1` (stereo partly drawn): the pIC50 is 7.40.

Turning to `C=C(C[C@H](O)[C@H](CC1CCCCC1)NC(=O)[C@H](Cc1c[nH]cn1)NC(=O)[C@H](CO)NC(=O)OC(C)(C)C)C(=O)NCCC(C)C`, the pIC50 is 5.70.

In the case of `C=C(C[C@H](O)[C@H](CC1CCCCC1)NC(=O)C(Cc1c[nH]cn1)NC(=O)C(C)(O)c1ccccc1)C(=O)NCCC(C)C` (stereo partly drawn), the pIC50 is 7.00.

For `C=C(C[C@H](O)[C@H](CC1CCCCC1)NC(=O)[C@H](Cc1ccccc1)NC(=O)[C@H](Cc1ccccc1)NC(=O)OC(C)(C)C)C(=O)NCC(C)(C)CN(C)C`, the pIC50 is 8.07.

The compound `C=C(C[C@H](O)[C@H](CC1CCCCC1)NC(=O)[C@H](CC(C)C)NC(=O)[C@H](Cc1ccccc1)NC(=O)OCC)C(=O)NCC(C)(C)CN(C)C` gave a pIC50 of 8.00.

With `C=C(C[C@H](O)[C@H](CC(C)C)NC(=O)[C@H](C)NC(=O)[C@H](Cc1ccccc1)NC(=O)OC(C)(C)C)C(=O)NCCC(C)C`, the pIC50 was 6.70.

`C=C(C[C@H](O)[C@H](CC1CCCCC1)NC(=O)[C@H](CC(C)C)NC(=O)[C@H](Cc1ccccc1)NC(=O)OCC)C(=O)NCC(C)C` had a pIC50 of 8.30.

For the compound `C=C(C[C@H](O)[C@H](CC1CCCCC1)NC(=O)[C@H](C)NC(=O)[C@H](Cc1ccccc1)NC(=O)OC(C)(C)C)C(=O)NCCC(C)C`, the pIC50 is 8.00.

In another test the target is T1, Renin (Homo sapiens). The test can be described thus: Compound was evaluated for percent inhibition of renin at a concentration of 2.5*10e-8 M at 5 min pre-incubation time. The method in brief: as §1
Compound `CC(C)CCNC(=O)C1(C[C@H](O)[C@H](CC2CCCCC2)NC(=O)[C@H](C)NC(=O)[C@H](Cc2ccccc2)NC(=O)OC(C)(C)C)CO1` (stereo partly drawn) gave an inhibition of 66%.

The next test has as its target T1, Renin (Homo sapiens). The test can be described thus: Compound was evaluated for percent inhibition of renin at a concentration of 2.5*10e-8 M at 60 min preincubation time. The essentials: as §1
On to `CC(C)CCNC(=O)C1(C[C@H](O)[C@H](CC2CCCCC2)NC(=O)[C@H](C)NC(=O)[C@H](Cc2ccccc2)NC(=O)OC(C)(C)C)CO1` (stereo partly drawn), for which the inhibition worked out at 61%.

Another test concerns the target T1, Renin (Homo sapiens). The test can be described thus: Compound was evaluated for percent inhibition of renin at a concentration of 4E-7M at 5 min pre-incubation time. The essentials:
as §1
For the compound `C=C(C[C@H](O)[C@H](CC(C)C)NC(=O)[C@H](C)NC(=O)[C@H](Cc1ccccc1)NC(=O)OC(C)(C)C)C(=O)NCC(C)C`, the inhibition was found to be 48%.

Another test has as its target T1, Renin (Homo sapiens). The test can be described thus: Compound was evaluated for percent inhibition of renin at a concentration of 4E-7M at 60 min pre-incubation time. The essentials: as §1
In turn, `C=C(C[C@H](O)[C@H](CC(C)C)NC(=O)[C@H](C)NC(=O)[C@H](Cc1ccccc1)NC(=O)OC(C)(C)C)C(=O)NCC(C)C` showed an inhibition of 43%.

In a further test the target is T1, Renin (Homo sapiens). Briefly: Compound was evaluated for percent inhibition of renin at a concentration of 5E-8 M at 5 min pre-incubation time. The method in brief: as §1
Compound `C=C(C[C@H](O)[C@H](CC1CCCCC1)NC(=O)[C@H](C)NC(=O)[C@H](Cc1ccccc1)NC(=O)OC(C)(C)C)C(=O)NCC1CCCCC1` registered an inhibition of 49%.

In another test the target is T1, Renin (Homo sapiens). Briefly: Compound was evaluated for percent inhibition of renin at a concentration of 5E-8 M at 60 min pre-incubation time. The method in brief:
as §1
With `C=C(C[C@H](O)[C@H](CC1CCCCC1)NC(=O)[C@H](C)NC(=O)[C@H](Cc1ccccc1)NC(=O)OC(C)(C)C)C(=O)NCC1CCCCC1`, the inhibition came to 53%.

The target in another test is T1, Renin (Homo sapiens). Briefly: Compound was evaluated for percent inhibition of renin at a concentration of 5e-8M at 5 min pre-incubation time. The method in brief: as §1
The compound `C=C(C[C@H](O)[C@H](CC1CCCCC1)NC(=O)[C@H](C)NC(=O)[C@H](Cc1ccccc1)NC(=O)OC(C)(C)C)C(=O)NC` displayed an inhibition of 44%.

The next test deals with T1, Renin (Homo sapiens). Briefly: Compound was evaluated for percent inhibition of renin at a concentration of 5e-8M at 60 min pre-incubation time. The essentials: as §1
`C=C(C[C@H](O)[C@H](CC1CCCCC1)NC(=O)[C@H](C)NC(=O)[C@H](Cc1ccccc1)NC(=O)OC(C)(C)C)C(=O)NC` had an inhibition of 37%.
